# Source: paper PMC11190929 (ACS Omega, 2024)
# pIC50, pKd: −log10 of the molar value.
# Tests used:
# MARK4 [1] = biological target: T1, MARK4 (Homo sapiens, UniProt Q96L34); assay: Fluorescence binding studies; details: for KSV: Stern-Volmer
# T1 sequence (Q96L34 59-368): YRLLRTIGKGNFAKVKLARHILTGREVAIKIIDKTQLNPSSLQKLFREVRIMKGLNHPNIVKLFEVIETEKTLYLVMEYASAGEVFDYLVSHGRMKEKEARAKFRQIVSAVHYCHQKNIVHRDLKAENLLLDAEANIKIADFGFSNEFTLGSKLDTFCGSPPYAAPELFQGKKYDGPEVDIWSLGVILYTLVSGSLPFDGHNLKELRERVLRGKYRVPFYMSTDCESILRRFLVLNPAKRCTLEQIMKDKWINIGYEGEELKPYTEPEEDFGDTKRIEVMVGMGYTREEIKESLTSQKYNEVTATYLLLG
# Method in brief: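 Intrinsic fluorescence of recombinant MARK4 (4 μM) titrated with test compound at 0–15 μM. Excitation 280 nm, emission 300–400 nm, slit 10 nm, medium response. Quenching data fitted to the Stern–Volmer and modified Stern–Volmer equations to give binding constant Ka and number of binding sites n.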
# MARK4 [2] = biological target: T1, MARK4; assay: ATPase enzyme inhibition assay; format: biochemical; details: for ATPase activity of MARK4: in the presence of compound
# Method in brief: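 MARK4 (residues 59–368), expressed in E. coli M15 and purified, at 6 μM with 20 μM ATP in 20 mM Tris pH 8.0. Incubated with test compound (0–120 μM) at 25 °C for 10–15 min. Phosphate detected with Biomol Green malachite-green reagent, absorbance 620 nm. IC50 computed with an online calculator.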
# C3A cells [3] = assay: Transwell cell migration assay, C3A; format: cell-based, human; details: 1/2 IC50, 24 h, vs vehicle control
# Method in brief: (§1)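 Serum-starved cells treated with test compound or vehicle for 24 h, then 50 × 10^3 cells/well placed in serum-free medium in the upper Boyden chamber (8.0 μm PET membrane). Lower chamber held complete medium with 10% FBS. Next day, non-migrated cells were swabbed off. Migrated cells were methanol-fixed, stained with 0.4% crystal violet in 25% methanol, and counted in 4–5 random fields.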
# C3A cells [4] = assay: Annexin-V/PI staining; format: cell-based, human
# Method in brief: (§2)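 Cells were exposed to test compound or vehicle for 72 h, then trypsinized and washed 2–3 times in sterile PBS. They were stained with PI and Cy5-labelled annexin-V and analysed by flow cytometry. Positive cells were quantified from n = 3 biological replicates, with a t test against vehicle.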
# SNU-475 cells [5] = assay: Cell viability; format: cell-based; details: Homo sapiens, SNU-475, 72 h, read-out: IC50 (cell viability)
# Method in brief: (§3)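 Cells grown in Eagle's MEM with 10% FBS and 1% penicillin/streptomycin, seeded at 2000–3000 cells/well and left overnight. Treated with test compound 0–200 μM for 48–72 h. PrestoBlue HS (resazurin) added for about 45 min, fluorescence read at 560/590 nm. Percent viability relative to vehicle control plotted against dose.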
# SNU-475 cells [6] = assay: Transwell cell migration assay, SNU-475; format: cell-based, human; details: SNU-475, 1/2 IC50, 24 h, vs vehicle control
# Method in brief: as §1
# C3A cells [7] = assay: Cell viability; format: cell-based; details: Homo sapiens, 72 h, read-out: IC50 (cell viability)
# Method in brief: as §3
# [8] = system: tau phosphorylation in SH-SY5Y cells; assay: Tau-phosphorylation assay; format: cell-based, human; details: compound at its enzyme IC50 concentration, 24 h
# Method in brief: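 SH-SY5Y neuroblastoma cells kept in 1:1 Eagle's MEM/F12 and plated in six-well plates, then incubated with test compound for 24 h. Cells were trypsinized, fixed and rinsed, then labelled with an anti-phospho-tau primary and an Alexa-647 conjugated secondary antibody. After washing and resuspension in FACS buffer, cells were analysed by flow cytometry.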
# SNU-475 cells [9] = assay: Annexin-V/PI staining; format: cell-based, human; details: SNU-475, annexin-V/PI
# Method in brief: as §2
# HEK293 cells = assay: Cytotoxicity on noncancerous HEK293 cells; format: cell-based, human; details: up to 200 μM
# Method in brief: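 HEK293 cells in RPMI 1640 medium, seeded at 2000–3000 cells/well and allowed to grow overnight. Exposed to test compound over 0–200 μM for 48–72 h. Resazurin-based PrestoBlue HS reagent applied about 45 min, fluorescence measured at excitation 560/emission 590 nm. Viability expressed as percent of vehicle control across doses.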
# [10] = fluorescence quenching, modified Stern-Volmer
Compound,pKd (MARK4 [1]),KSV (MARK4 [1]; fluorescence quenching),n (number of binding sites) (MARK4 [1]; [10]),ATPase activity of MARK4 (MARK4 [2]),other results
"COc1cc(C(=O)N/N=C2\C(=O)Nc3c2cccc3[N+](=O)[O-])ccc1O [VI-8, (Z)-4-Hydroxy-3-methoxy-N′-(7-nitro-2-oxoindolin-3-ylidene)benzohydrazide]",4.12,0.6 × 10^5 M^–1,0.8606,,
"COc1cc(C(=O)N/N=C2\C(=O)Nc3ccc(Cl)cc32)ccc1O [VI-6, (Z)-N′-(5-Chloro-2-oxoindolin-3-ylidene)-4-hydroxy-3-methoxybenzohydrazide]",5.80,1.4 × 10^5 M^–1,1.135,,
(Z)-N′-(6-Fluoro-2-oxoindolin-3-ylidene)-4-hydroxy-3-methoxybenzohydrazide [VI-11],,1.4 × 10^5 M^–1,1.015,,"Ka (binding constant) (MARK4 [1]; fluorescence quenching, modified Stern-Volmer, excitation 280 nm): 1.56 × 10^5 M^–1"
"COc1cc(C(=O)N/N=C2\C(=O)Nc3cc(Cl)c(F)cc32)ccc1O [VI-10, (Z)-N′-(6-Chloro-5-fluoro-2-oxoindolin-3-ylidene)-4-hydroxy-3-methoxybenzohydrazide]",4.90,0.8 × 10^5 M^–1,1.006,,
"COc1cc(C(=O)N/N=C2\C(=O)Nc3c(C)cc(C)cc32)ccc1O [VI-5, (Z)-N′-(5,7-Dimethyl-2-oxoindolin-3-ylidene)-4-hydroxy-3-methoxybenzohydrazide]",4.40,1.0 × 10^5 M^–1,0.8404,decreased considerably,
"COc1ccc2c(c1)/C(=N/NC(=O)c1ccc(O)c(OC)c1)C(=O)N2 [VI-3, (Z)-4-Hydroxy-3-methoxy-N′-(5-methoxy-2-oxoindolin-3-ylidene)benzohydrazide]",7.35,3.8 × 10^5 M^–1,1.367,decreased considerably,
"COc1cc(C(=O)N/N=C2\C(=O)Nc3cc(Cl)ccc32)ccc1O [VI-4, (Z)-N′-(6-Chloro-2-oxoindolin-3-ylidene)-4-hydroxy-3-methoxybenzohydrazide]",5.95,1.8 × 10^5 M^–1,1.141,,
"COc1cc(C(=O)N/N=C2\C(=O)Nc3ccccc32)ccc1O [VI-1, (Z)-4-Hydroxy-3-methoxy-N′-(2-oxoindolin-3-ylidene)benzohydrazide]",6.75,3.9 × 10^5 M^–1,1.241,,
"COc1cc(C(=O)N/N=C2\C(=O)Nc3cc(F)ccc32)ccc1O [VI-14, (Z)-N′-(6-Fluoro-2-oxoindolin-3-ylidene)-4-hydroxy-3-methoxybenzohydrazide]",6.13,1.8 × 10^5 M^–1,1.199,,
"COc1cc(C(=O)N/N=C2\C(=O)Nc3c(Cl)cccc32)ccc1O [VI-9, (Z)-N′-(7-Chloro-2-oxoindolin-3-ylidene)-4-hydroxy-3-methoxybenzohydrazide]",5.17,1.0 × 10^5 M^–1,1.047,decreased considerably,Cell migration (C3A cells [3]): significantly decreased the migration; Apoptosis induction (C3A cells [4]): strongly promote early apoptosis; pIC50 (SNU-475 cells [5]): 5.36; Cell migration (SNU-475 cells [6]): significantly decreased the migration; pIC50 (MARK4 [2]): 5.15; pIC50 (C3A cells [7]): 5.16; Tau phosphorylation [8]: decreased the tau phosphorylation; Apoptosis induction (SNU-475 cells [9]): strongly promote early apoptosis; Cytotoxicity on noncancerous HEK293 cells (HEK293 cells): did not exhibit cytotoxicity
"COc1cc(C(=O)N/N=C2\C(=O)Nc3ccc(C)cc32)ccc1O [VI-2, (Z)-4-Hydroxy-3-methoxy-N′-(5-methyl-2-oxoindolin-3-ylidene)benzohydrazide]",6.14,3.7 × 10^5 M^–1,1.145,decreased considerably,
"COc1cc(C(=O)N/N=C2\C(=O)Nc3ccc(Br)cc32)ccc1O [VI-7, (Z)-N′-(5-Bromo-2-oxoindolin-3-ylidene)-4-hydroxy-3-methoxybenzohydrazide]",5.52,1.7 × 10^5 M^–1,1.067,,
"COc1ccc2c(c1)NC(=O)/C2=N\NC(=O)c1ccc(O)c(OC)c1 [VI-13, (Z)-4-Hydroxy-3-methoxy-N′-(6-methoxy-2-oxoindolin-3-ylidene)benzohydrazide]",7.43,0.8 × 10^5 M^–1,1.517,,
